Measurements from article PMC4963206 (ChemMedChem, 2016).
pIC50, pKi: −log10 of the molar value.

How the values were obtained:
AR230 cells = assay: Phenotypic screening / cytotoxicity in CML cell line AR230; assay type: cell-based; details: read-out: IC50 AR230
[1] = In vivo bioavailability / plasma pharmacokinetics, IP injection; parameters: species or system CD-1 mice
Summary of the method: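 CD-1 mice received 20 mg/kg IP in 10% DMA, 65% PEG 400, 25% saline. Parent compound in plasma was measured to give concentration–time profiles. In one study, a cohort of 3 mice was sampled at 15, 30, 60, 90, 180 and 360 min post-dose, and plasma was analysed for parent compound by LC-MS.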

[2] = Metabolic stability in CD-1 mouse hepatocytes; assay type: in vitro ADME
Summary of the method: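 CD-1 mouse hepatocytes were incubated with the test compound for 120 min. Remaining parent compound was quantified by LC-MS/MS at regular time points to assess metabolic degradation.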

AR230^R cells = assay: Phenotypic screening / cytotoxicity in TKI-resistant CML cell line AR230^R; assay type: cell-based
[3] = 19F NMR monitoring of reaction with glutathione; assay type: physicochemical; details: 100 μM, 10 equivalents of glutathione, 37 °C, 15 hours
Summary of the method: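 Samples were in 100 mM HEPES pH 7.2, 150 mM NaCl, with 10% […] and 1% DMSO final. Test compound at 100 μM was incubated with 10 equivalents of glutathione for 15 hours at 37°C. ¹⁹F NMR spectra were recorded at 37°C on a 600 MHz spectrometer with a room-temperature H(F)CN probe.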

Plasma protein binding = assay type: in vitro ADME; details: CD-1 mice plasma, dialysis 6 hours, 37°C
Summary of the method: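 Plasma protein isolated from CD-1 mice was spiked with the test compound and dialysed against PBS for 6 hours at 37°C under 5% CO₂. Plasma and buffer compartments were both analysed to give the percentage of free compound. Ketoconazole was the positive control.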

STAT3 [4] = target: T1, STAT3 (Homo sapiens, UniProt P40763); assay: 19F NMR examination of binding to STAT3; details: 100 μM compound with STAT3, 37 °C, 1 hour
STAT3 [5] = target: T1, STAT3; assay: Competitive fluorescence polarization; assay type: binding
Summary of the method: (§1)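 Competitive binding assay in which the test compound displaces a fluoresceinated peptide from the SH2 domain, read by fluorescence polarization. IC50 is reported with a 95% confidence interval, and Ki is reported alongside it.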

[6] = system: pSTAT3 / STAT3 in AR230^R cells; assay type: cell-based; details: 10 μM, 2 hours pre-treatment, IL-6 and IFN stimulation
STAT1 = target: T2, STAT1 (Homo sapiens, UniProt P42224); assay: Competitive fluorescence polarization; assay type: binding
T2 sequence (P42224 1-750): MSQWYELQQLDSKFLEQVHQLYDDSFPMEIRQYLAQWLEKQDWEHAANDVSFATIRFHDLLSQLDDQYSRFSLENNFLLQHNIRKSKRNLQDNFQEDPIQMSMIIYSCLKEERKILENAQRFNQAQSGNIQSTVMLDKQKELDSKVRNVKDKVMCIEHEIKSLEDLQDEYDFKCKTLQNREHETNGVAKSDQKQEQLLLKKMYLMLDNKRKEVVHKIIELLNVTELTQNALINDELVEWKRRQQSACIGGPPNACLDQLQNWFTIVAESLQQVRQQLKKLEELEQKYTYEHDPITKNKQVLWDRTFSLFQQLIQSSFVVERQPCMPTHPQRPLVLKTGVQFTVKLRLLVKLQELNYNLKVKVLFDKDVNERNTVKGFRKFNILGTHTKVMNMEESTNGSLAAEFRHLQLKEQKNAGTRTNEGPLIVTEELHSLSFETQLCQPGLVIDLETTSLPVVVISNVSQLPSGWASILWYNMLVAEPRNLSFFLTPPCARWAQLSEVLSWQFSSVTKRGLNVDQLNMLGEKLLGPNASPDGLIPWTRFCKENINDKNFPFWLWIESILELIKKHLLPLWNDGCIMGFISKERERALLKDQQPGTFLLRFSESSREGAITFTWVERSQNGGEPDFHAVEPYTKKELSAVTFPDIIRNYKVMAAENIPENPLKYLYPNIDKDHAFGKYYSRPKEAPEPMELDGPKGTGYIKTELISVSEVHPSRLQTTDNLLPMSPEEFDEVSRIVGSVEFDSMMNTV
Summary of the method: as §1

T1 sequence (P40763 whole entry, species assumed): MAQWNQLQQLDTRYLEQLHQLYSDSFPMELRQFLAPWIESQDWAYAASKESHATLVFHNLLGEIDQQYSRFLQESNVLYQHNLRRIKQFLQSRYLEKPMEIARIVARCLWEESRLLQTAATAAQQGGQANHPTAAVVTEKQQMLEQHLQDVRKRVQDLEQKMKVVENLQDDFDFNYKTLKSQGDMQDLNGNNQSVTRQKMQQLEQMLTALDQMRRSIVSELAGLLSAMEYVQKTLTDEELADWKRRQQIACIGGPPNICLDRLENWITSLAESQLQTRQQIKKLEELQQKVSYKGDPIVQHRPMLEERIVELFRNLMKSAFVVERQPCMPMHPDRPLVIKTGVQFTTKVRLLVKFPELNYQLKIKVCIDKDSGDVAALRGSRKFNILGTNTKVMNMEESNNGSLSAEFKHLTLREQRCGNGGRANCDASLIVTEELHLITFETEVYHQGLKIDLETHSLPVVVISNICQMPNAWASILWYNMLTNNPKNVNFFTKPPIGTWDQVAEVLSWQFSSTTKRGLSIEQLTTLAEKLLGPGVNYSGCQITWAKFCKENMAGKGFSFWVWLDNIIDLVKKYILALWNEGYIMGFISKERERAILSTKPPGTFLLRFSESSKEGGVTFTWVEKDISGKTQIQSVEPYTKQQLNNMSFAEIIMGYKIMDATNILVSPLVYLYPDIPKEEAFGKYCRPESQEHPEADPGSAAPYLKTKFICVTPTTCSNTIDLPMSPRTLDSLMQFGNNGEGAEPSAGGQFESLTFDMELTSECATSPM

CC(C)(C)c1ccc(CN(C(=O)CN(C2CC2)S(=O)(=O)c2c(F)c(F)cc(F)c2F)c2ccc(C(=O)O)cc2)cc1 [AM-1-124, 4-(N-(4-(tert-butyl)benzyl)-2-(N-cyclopropyl-2,3,5,6-tetrafluorophenylsulfonamido)acetamido)benzoic acid]
pIC50 (AR230 cells): 4.57
plasma concentration for the first 120 mins ([1]; CD-1 mice, IP 20 mg/kg): above 2000 ng/mL
half-life ([1]; male, CD-1, mouse, plasma, ip, 20 mg/kg): 1.42 h
fold more resistant to metabolism than SH-4-54 [2]: ~ 4 fold
fold improvement in selectivity vs SH-4-54 (AR230^R cells): 5 fold
fold selectivity for AR230^R over AR230 cells (AR230^R cells): 5.6 fold
Fold Difference (AR230^R cells; Table 5, AR230 vs AR230^R): 5.6
pIC50 (AR230^R cells; read-out: IC50 AR230^R): 5.32
reaction with glutathione (19F NMR) [3]: inert to glutathione
bound to mouse plasma proteins (Plasma protein binding): 99.7%
mode of interaction with STAT3 (19F NMR, fluoride ion production) (STAT3 [4]): non-covalent
pIC50 (STAT3 [5]): 4.52
pKi (STAT3 [5]; Ki STAT3, disruption of STAT3:IL-6R/gp130 peptide complex, FP): 4.82
cytokine-induced pSTAT3 activation [6]: partially inhibited cytokine-induced pSTAT3 activation
nuclear STAT3 protein localization [6]: reduced the nuclear STAT3 protein localization
pKi (STAT1): < 3.60
